Compound activity as filed in PubChem BioAssay.
Runt-CBFb FRET = blocks binding of human RUNX1 Runt domain to CBFb; Q01196+Q13951; Cerulean-Runt/Venus-CBFb FRET ratio 530/480, 1 h; inhibition, % at 20 µM; hit rate 0.46% among 220,000; AID 1496;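 active = inhibition over about 50% at 20 µM in the single-dose screen, limit read from the data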
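Assay system: Cerulean-tagged RUNX1 Runt domain (FRET donor) fusion protein / Amount: 100 nM each of Venus-CBFb and Cerulean-Runt domain / Medium: Tris buffer pH 7.5 with salts and BSA / Also added: Venus-CBFb 100 nM / Schedule: 1 h complex formation plus 1 h compound treatment, room temperature / Signal: FRET fluorescence / Read-out: loss of energy transfer signal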
RanGTP-Impb inh = inhibitors of RanGTP-importin-beta interaction, primary screen, biochemical, FRET, CFP-Ran, YFP-importin-beta, homogeneous | cell-free CFP-Ran/YFP-importin-beta FRET ratio | inhibition, % (no concentration beside the values) | hit rate 1.1% among 300,000;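 active = more than half of the replicate wells show a fall in the fluorescence ratio signal beyond about 16%, limit read from the data, passing the limit was not always enough; inconclusive = exactly half of the replicate wells pass the set limit; inactive = fewer than half of replicates pass the limit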
HDAC3 inhib = human HDAC3 inhibition; O15379; AID 2718; inhibition, % at 8.3 µM; hit rate 0.15% among 320,000; recombinant HDAC3, fluorogenic peptide/trypsin coupled, fluorescence; in the data active = inhibition above about 26%, passing the limit was not always enough; inconclusive = no clear call, values can overlap the other calls
CaV13 ICDI inh = Primary screen for inhibitors of IQ motif and Ca2+-dependent inactivation inhibitor domain binding in CACNA1D, Förster resonance energy transfer in living cells, …; HEK cells, CFP/YFP FRET ICDI-IQ, plate reader, 10 min; percent FRET-ratio fall versus neutral wells; inhibition, % at 12.3 µM; hit rate 0.098% among 340,000; AID 743397;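 active = mean replicate inhibition of at least 30% and at least 1% of replicates passing that level; inconclusive = only one of the two criteria is met; inactive = neither criterion is met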
LANA-H2B inh = blocks KSHV LANA binding to histone H2A/H2B; cell-free LANA-H2A/H2B peptide, fluorescence polarization; inhibition, % (test concentration not listed); hit rate 0.6% among 320,000; Q9QR71; in the data active = inhibition mostly above about 10%, no sharp cut-off; inactive = mostly below about 6.7%
Runt-SMMHC FRET = inhibitors of human RUNX1 Runt domain binding to CBFb-SMMHC | Q01196+Q13951 | Cerulean-Runt/Venus-CBFb-SMMHC FRET ratio 530/480, 1 h | inhibition, % at 20 µM | hit rate 0.74% among 220,000;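 active = mean inhibition across duplicate retests at 20 µM reaching about 50%, limit read from the data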;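 note: inhibitors lower the FRET ratio by blocking Runt binding to CBFb-SMMHC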
Large screens that a line does not name were inactive. Sampled rows, rich in hits. Any-hit rate of the full collection: about 1.9%.

COc1ccccc1NC(=O)c1ccc(NC(=O)CN2CCCC2)cc1	none
COC(=O)/C=C1\SC(=NC(=O)c2cccc([N+](=O)[O-])c2)NC1=O	none (no result: Runt-CBFb FRET, Runt-SMMHC FRET)
Cc1ccc(S(=O)(=O)NNC(=O)CCCCC(=O)NNS(=O)(=O)c2ccc(C)cc2)cc1	LANA-H2B inh 7.7
CC(C)Cc1nnc(NC(=O)Cc2cccs2)s1	RanGTP-Impb inh 26
FC(F)(F)c1cccc(NC(=S)N2CCN(c3cccc(C(F)(F)F)c3)CC2)c1	none
COc1ccc(N2CCN(C(=O)C3CCCN(S(=O)(=O)c4ccc(C)cc4)C3)CC2)cc1 (stereo not given)	LANA-H2B inh 26 (no result: Runt-CBFb FRET, Runt-SMMHC FRET)
CCOC(=O)c1ccc(OC(=O)CCCCCN=C(N)N)cc1	HDAC3 inhib 93 (no result: Runt-CBFb FRET, Runt-SMMHC FRET)
CC(C)c1nnc(NC(=O)CCC(=O)NCc2cccs2)s1	LANA-H2B inh 18
CCOc1cc(CNC(C)(C)C)ccc1OCC(=O)Nc1cccc(C(F)(F)F)c1	none
COc1ccc(CNC(=O)CN(c2ccc(C(C)C)cc2)S(=O)(=O)c2c(C)noc2C)cc1	LANA-H2B inh 14.2 (no result: Runt-CBFb FRET, Runt-SMMHC FRET)
COc1ccc(C(=O)NCCNc2nc3cc(C)c(C)cc3cc2C)cc1	none (no result: Runt-CBFb FRET, Runt-SMMHC FRET)
COCCNc1oc(/C=C/c2ccccc2)nc1C#N	none
Nc1c(/C=C2\C=Nc3ccccc32)c(=O)nc2sc(CC(=O)N3CCOCC3)nn12	RanGTP-Impb inh 20 (no result: Runt-CBFb FRET, Runt-SMMHC FRET)
CC1CS(=O)(=O)CCN1N=Cc1ccc([N+](=O)[O-])o1 (stereo not given)	none (no result: Runt-CBFb FRET, RanGTP-Impb inh, Runt-SMMHC FRET)
O=C(Nc1nc2c(s1)CN(Cc1ccccc1)CC2)c1c(F)cccc1F	Runt-SMMHC FRET 98
COc1cc([C@@H]2[C@H]3CNCC=C3C(C#N)=C(N)C2(C#N)C#N)ccc1OC(C)C	RanGTP-Impb inh 62.7
CCCCc1c(-c2ccccc2OC)ncn1Cc1ccc([N+](=O)[O-])cc1	none (no result: Runt-CBFb FRET, RanGTP-Impb inh, HDAC3 inhib, LANA-H2B inh, Runt-SMMHC FRET)
Cc1ccc(S(=O)(=O)NCCNS(=O)(=O)c2ccc(C)cc2)cc1	LANA-H2B inh 19 (no result: Runt-CBFb FRET, Runt-SMMHC FRET)
COc1cc(OC)cc(C(=O)NCC(=O)OCC(=O)NCc2ccco2)c1	HDAC3 inhib 33 (no result: Runt-CBFb FRET, RanGTP-Impb inh, Runt-SMMHC FRET)
OCCNc1nc(-c2ccccc2)c2cc(Cl)ccc2n1	Runt-SMMHC FRET 90.5
FC(F)(F)c1cc(CCN2CCNC[C@H]2Cc2cccc3ccccc23)cc(C(F)(F)F)c1	HDAC3 inhib 31.6 (no result: Runt-CBFb FRET, Runt-SMMHC FRET)
COc1ccc(Nc2cc(Cl)nc(N)n2)cc1OC	RanGTP-Impb inh 18
CC(=O)Nc1ccc(N(CC(O)Cn2c3ccccc3c3ccccc32)S(=O)(=O)c2ccc(C)cc2)cc1 (stereo not given)	none
Cc1cccc(OC2CCN(Cc3c(C(=O)N4CCCC4)nc4ccccn34)CC2)c1	none
COc1cc(NC(=O)[C@H]2CSCN2C(=O)[C@@H]2CCC(=O)N2)cc(OC)c1OC	LANA-H2B inh 14 (no result: Runt-CBFb FRET, Runt-SMMHC FRET)
CCOc1ccc(NC(=O)CN(C)C(=O)c2nc3nc(C)cc(C)n3n2)cc1OCC	LANA-H2B inh 34.9 (no result: Runt-CBFb FRET, RanGTP-Impb inh, Runt-SMMHC FRET)
Nc1c(C=C2C=CC(=O)C=C2)c(=O)nc2sc(CC(=O)N3CCOCC3)nn12	none (no result: Runt-CBFb FRET, Runt-SMMHC FRET)
O=C1CN(C(=O)c2c(F)cccc2F)C(c2ccc(F)cc2)c2cc(Br)ccc2N1 (stereo not given)	none (no result: Runt-CBFb FRET, Runt-SMMHC FRET)
COCC1CCN(Cc2c(C(=O)N3CCN(C4CCCCC4)CC3)nc3ccccn23)C1 (stereo not given)	RanGTP-Impb inh 111.4 (no result: Runt-CBFb FRET, HDAC3 inhib, Runt-SMMHC FRET)
O=C(c1nc2ccc(Cl)cn2c1CNCCn1ccnc1)N1CCCCCCC1	none
C[C@@H](NC(=O)c1ncn2c1c(=O)[nH]c1ccc(Br)cc12)c1ccccc1	none (no result: Runt-CBFb FRET, RanGTP-Impb inh, HDAC3 inhib, LANA-H2B inh, Runt-SMMHC FRET)
COCc1cc(=O)[nH]c(SCCS(=O)(=O)c2ccc(Cl)cc2Cl)n1	none
Cc1ccc(/C=C(\C#N)C(=O)NC(C)C)o1	none
O=C(C1CCCN(S(=O)(=O)c2cccc3cccnc23)C1)N1CCN(c2ccc(F)cc2)CC1 (stereo not given)	LANA-H2B inh 25
N#CCCN(C(=O)COc1ccc(C#N)cc1)c1ccc(F)cc1	none
CCn1c(SCC(=O)O)nnc1-c1ccccc1OC	none (no result: Runt-CBFb FRET, Runt-SMMHC FRET)
COc1ccc(N2C(=O)[C@@H]3Cc4ccccc4CN3C2=O)cc1	none (no result: CaV13 ICDI inh)
CCOc1ccc(-c2csc(NC(=O)CSCC(=O)O)n2)c2ccccc12	Runt-SMMHC FRET 97
CCCCCCNC(=O)C(C#N)c1nc2ccccc2nc1N1CCCC1 (stereo not given)	RanGTP-Impb inh 24, LANA-H2B inh 155 (no result: CaV13 ICDI inh)
